These results are taken from ChEMBL document CHEMBL1641413, “Identification of 3-sulfonylindazole derivatives as potent and selective 5-HT(6) antagonists” (Bioorg Med Chem, 2011).

In series [1] the target is T1, 5-hydroxytryptamine receptor 6 (Homo sapiens, UniProt P50406). The series is described as follows: Displacement of [3H]-LSD from cloned human 5-HT6 receptor expressed in human HeLa cells. It is filed as cell-based. An outline of the steps:
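Radioligand displacement of [³H]-LSD from cloned human 5-HT6 receptors stably expressed in HeLa cells; compounds tested as HCl salts; Ki values determined in triplicate.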
(In general: In a radioligand displacement assay an active substance lowers the binding of a labelled ligand.)

The target of series [2] is T1, 5-hydroxytryptamine receptor 6. The series is described as follows: Antagonist activity at cloned human 5-HT6 receptor expressed in human HeLa cells assessed as inhibition of 5HT-induced cyclic AMP formation. It is filed as functional, cell-based.
Series [3] has as its target T2, 5-hydroxytryptamine receptor 1A (Homo sapiens, UniProt P08908).
T2 sequence (P08908 whole entry): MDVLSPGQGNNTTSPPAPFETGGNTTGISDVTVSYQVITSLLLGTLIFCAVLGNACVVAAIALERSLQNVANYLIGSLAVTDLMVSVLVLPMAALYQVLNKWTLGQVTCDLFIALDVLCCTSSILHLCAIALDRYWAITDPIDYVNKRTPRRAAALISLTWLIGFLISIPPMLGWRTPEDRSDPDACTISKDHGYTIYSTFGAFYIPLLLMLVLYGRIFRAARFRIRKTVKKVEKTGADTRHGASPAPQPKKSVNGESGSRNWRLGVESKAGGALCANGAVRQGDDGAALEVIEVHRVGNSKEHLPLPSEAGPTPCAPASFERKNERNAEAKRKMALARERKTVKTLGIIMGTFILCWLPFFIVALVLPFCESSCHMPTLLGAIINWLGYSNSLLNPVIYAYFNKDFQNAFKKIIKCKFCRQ
The series is described as follows: Binding affinity to 5-HT1A receptor.

Series [4] addresses 5-hydroxytryptamine receptor 1B (Homo sapiens, UniProt P28222). The series is described as follows: Binding affinity to 5-HT1B receptor.
The target of series [5] is 5-hydroxytryptamine receptor 1D (Homo sapiens, UniProt P28221). The series is described as follows: Binding affinity to 5-HT1D receptor.
The target in series [6] is T3, 5-hydroxytryptamine receptor 2B (Homo sapiens, UniProt P41595). Put plainly: Binding affinity to 5-HT2B receptor.
Series [7] addresses T4, 5-hydroxytryptamine receptor 2C (Homo sapiens, UniProt P28335).
T4 sequence (P28335 whole entry): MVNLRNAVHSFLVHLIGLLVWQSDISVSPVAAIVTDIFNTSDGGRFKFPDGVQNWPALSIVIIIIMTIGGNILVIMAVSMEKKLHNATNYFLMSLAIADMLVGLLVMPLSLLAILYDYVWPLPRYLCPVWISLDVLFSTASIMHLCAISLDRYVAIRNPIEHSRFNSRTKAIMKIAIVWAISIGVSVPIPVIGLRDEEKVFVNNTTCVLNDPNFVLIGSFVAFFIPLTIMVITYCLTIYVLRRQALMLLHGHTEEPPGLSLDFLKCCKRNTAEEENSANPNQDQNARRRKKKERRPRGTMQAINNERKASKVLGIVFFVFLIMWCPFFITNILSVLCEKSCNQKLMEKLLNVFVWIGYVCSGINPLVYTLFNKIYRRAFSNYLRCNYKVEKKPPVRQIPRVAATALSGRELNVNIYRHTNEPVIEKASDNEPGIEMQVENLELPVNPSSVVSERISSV
The series is described as follows: Binding affinity to 5-HT2C receptor.

The target in series [8] is 5-hydroxytryptamine receptor 7 (Homo sapiens, UniProt P34969). The series is described as follows: Binding affinity to 5-HT7 receptor.
The target of series [9] is T5, Alpha-2A adrenergic receptor (Homo sapiens, UniProt P08913).
T5 sequence (P08913 whole entry): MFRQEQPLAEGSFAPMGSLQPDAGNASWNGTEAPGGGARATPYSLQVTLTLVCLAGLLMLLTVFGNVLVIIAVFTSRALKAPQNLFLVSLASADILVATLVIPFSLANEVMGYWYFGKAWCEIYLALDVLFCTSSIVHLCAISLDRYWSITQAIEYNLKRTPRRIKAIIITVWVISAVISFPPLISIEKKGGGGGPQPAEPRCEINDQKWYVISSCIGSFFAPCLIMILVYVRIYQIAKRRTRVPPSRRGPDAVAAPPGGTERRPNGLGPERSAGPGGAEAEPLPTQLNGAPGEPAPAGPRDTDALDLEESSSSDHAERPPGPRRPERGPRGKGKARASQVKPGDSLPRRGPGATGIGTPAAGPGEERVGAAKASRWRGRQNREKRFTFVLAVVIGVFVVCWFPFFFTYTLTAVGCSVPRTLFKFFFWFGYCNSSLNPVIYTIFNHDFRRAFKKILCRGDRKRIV
Put plainly: Binding affinity to adrenergic alpha2A receptor.

Another series concerns the target D(2) dopamine receptor (Homo sapiens, UniProt P14416). Put plainly: Binding affinity to dopamine D2 receptor.
Series [10] deals with T3, 5-hydroxytryptamine receptor 2B. The series is described as follows: Agonist activity at 5-HT2B receptor at 0.1 nM to 10 uM by FLIPR assay. It is filed as functional.
The nature of series [11]: Solubility of the compound in water. It is filed as physicochemical.
The nature of series [12]: Half life in rat microsomes. It is filed as ADME, Microsome.
Series [13] in a line: Half life in human microsomes. It is filed as ADME, Microsome.
A short description of series [14]: Binding affinity to P-glycoprotein.
The nature of series [15]: % bound in plasma. It is filed as ADME, cell-free. The conditions noted are these: read-out: PPB.
Another series relates to Rattus norvegicus. The series is described as follows: Cognitive enhancing effect in rat assessed as inhibition of scopolamine-induced memory deficit at 10 mg/kg, po by novel object recognition test. It is filed as functional, organism-based. Also on record: dose 10 mg/kg. The method, boiled down:
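Rats given compound orally at 10 mg/kg; scopolamine-induced memory deficit assessed in a novel object recognition assay.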

pIC50, pKi: −log10 of the molar value. Active and inactive are the calls of the source. The rule behind the calls is not given here.

The term pKi denotes −log10 of the Ki, conventionally taken in molar units. Usually pIC50 stands for −log10 of the IC50, conventionally taken in molar units. In general, solubility refers to the concentration that dissolves in the medium under given conditions. Lower therefore signals a poorly soluble substance. As usually defined, the half-life is the time in which the quantity being followed falls by half. A low value points to rapid decline.

T1 sequence (P50406 whole entry): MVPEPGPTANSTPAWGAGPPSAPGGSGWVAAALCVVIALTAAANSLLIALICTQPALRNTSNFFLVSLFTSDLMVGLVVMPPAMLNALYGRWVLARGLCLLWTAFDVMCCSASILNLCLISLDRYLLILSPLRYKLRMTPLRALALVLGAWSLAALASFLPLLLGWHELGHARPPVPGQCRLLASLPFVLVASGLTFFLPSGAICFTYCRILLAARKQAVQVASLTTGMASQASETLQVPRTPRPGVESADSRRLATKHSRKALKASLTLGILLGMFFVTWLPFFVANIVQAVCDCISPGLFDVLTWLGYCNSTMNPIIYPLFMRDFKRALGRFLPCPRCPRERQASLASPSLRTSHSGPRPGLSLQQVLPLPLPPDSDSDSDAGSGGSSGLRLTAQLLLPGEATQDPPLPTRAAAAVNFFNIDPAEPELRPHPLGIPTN
T3 sequence (P41595 whole entry): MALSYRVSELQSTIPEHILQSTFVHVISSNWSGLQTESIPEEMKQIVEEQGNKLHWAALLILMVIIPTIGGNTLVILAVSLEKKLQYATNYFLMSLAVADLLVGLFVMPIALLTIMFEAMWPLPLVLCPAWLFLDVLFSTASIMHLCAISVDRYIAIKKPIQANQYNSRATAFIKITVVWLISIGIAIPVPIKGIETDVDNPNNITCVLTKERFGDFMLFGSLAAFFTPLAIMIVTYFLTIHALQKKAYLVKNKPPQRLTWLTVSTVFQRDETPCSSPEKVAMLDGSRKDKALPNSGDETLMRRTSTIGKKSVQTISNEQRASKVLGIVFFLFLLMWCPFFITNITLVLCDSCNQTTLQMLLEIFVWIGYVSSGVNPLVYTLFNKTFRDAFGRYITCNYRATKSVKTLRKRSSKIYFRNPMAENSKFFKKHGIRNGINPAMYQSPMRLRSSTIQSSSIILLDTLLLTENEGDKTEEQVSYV
Sequence of 5-hydroxytryptamine receptor 1D (P28221 whole entry): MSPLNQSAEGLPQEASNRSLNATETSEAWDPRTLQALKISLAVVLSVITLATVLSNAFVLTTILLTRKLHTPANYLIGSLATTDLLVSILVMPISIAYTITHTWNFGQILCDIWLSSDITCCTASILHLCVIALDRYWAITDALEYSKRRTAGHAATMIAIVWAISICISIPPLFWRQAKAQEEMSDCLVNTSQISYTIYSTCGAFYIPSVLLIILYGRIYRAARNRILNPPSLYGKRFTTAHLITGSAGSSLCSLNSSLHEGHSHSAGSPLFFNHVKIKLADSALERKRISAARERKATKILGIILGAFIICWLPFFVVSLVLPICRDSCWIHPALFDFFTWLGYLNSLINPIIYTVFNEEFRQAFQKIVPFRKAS
Sequence of D(2) dopamine receptor (P14416 whole entry): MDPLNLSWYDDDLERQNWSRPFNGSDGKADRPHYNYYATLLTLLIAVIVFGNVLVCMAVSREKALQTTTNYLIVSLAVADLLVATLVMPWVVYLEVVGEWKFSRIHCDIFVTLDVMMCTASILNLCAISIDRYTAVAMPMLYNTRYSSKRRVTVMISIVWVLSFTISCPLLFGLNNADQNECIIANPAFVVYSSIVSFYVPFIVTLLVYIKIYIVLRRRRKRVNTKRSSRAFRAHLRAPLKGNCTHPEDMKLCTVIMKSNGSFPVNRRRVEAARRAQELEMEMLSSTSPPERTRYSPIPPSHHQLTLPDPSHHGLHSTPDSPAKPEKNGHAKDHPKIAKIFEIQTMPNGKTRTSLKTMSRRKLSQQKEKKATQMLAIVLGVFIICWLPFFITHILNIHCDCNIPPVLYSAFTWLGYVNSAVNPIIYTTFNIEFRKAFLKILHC
Sequence of 5-hydroxytryptamine receptor 1B (P28222 whole entry): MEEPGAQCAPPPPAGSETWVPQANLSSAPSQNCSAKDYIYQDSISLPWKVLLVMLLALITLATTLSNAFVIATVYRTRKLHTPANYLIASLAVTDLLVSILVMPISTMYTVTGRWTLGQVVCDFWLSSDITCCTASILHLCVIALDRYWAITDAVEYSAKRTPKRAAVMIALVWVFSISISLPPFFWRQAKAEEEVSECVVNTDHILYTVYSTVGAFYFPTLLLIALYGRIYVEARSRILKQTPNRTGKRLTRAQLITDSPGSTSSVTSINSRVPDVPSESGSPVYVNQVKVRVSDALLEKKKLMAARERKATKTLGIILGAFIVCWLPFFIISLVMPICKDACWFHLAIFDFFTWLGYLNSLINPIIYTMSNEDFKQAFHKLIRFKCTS
Sequence of 5-hydroxytryptamine receptor 7 (P34969 whole entry): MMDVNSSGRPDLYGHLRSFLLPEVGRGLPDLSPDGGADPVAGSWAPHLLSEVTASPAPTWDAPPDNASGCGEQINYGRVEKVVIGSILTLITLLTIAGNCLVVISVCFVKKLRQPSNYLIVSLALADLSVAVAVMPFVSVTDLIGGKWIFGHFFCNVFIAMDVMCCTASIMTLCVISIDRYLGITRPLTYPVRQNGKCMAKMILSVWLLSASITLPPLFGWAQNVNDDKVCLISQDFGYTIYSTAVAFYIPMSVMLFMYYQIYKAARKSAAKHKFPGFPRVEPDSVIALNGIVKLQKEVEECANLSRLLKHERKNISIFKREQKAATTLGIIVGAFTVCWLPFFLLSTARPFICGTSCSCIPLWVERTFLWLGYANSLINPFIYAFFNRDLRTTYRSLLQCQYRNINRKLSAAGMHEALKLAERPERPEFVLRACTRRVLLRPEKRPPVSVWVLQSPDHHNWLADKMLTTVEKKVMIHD

As to `Cl.O=C(Nc1ccc2[nH]nc(S(=O)(=O)c3cccc4ccccc34)c2c1)C1CCNCC1`, the pKi in series [1] was 8.96; in [3], 5.52; in series [4], below 5.30; in series [5], 5.87; in series [6] it was 7.48; in series [7], below 5.30. Moreover, the pKi (in [8]; in series [9]; at D(2) dopamine receptor) was below 5.30 in each case. In [2], the pIC50 was 8.09. The result in series [10] and in [14] was inactive. In addition, the solubility in [11] is above 100 µg/mL. In addition, the half-life in [12] and in series [13] was above 30 min each time. Also, the fraction unbound in series [15] was above 0.2. Moreover, in the series on Rattus norvegicus, the inhibition entry is “Active”.
